The record followed here is ChEMBL document CHEMBL5352471, “Design, synthesis, and pharmacological evaluations of pyrrolo[1,2-a]quinoxaline-based derivatives as potent and selective sirt6 activators” (Eur J Med Chem, 2023).

The source made the active and inactive calls. The rule behind the calls is not given here.

For orientation: CC50 means the concentration giving 50% cytotoxicity. For orientation: EC50 means the concentration giving half of the maximal effect. By bioavailability is commonly meant dose-corrected exposure relative to a reference, in per cent. Higher therefore signals good availability.

Data set [1] in a line: Cytotoxicity against human A549-ACE2 cells assessed as inhibition of cell growth measured for 48 hrs. It is filed as functional.
Data set [2] has as its target T1, NAD-dependent protein deacylase sirtuin-6 (Homo sapiens, UniProt Q8N6T7). As to the kind of experiment: Activation of recombinant SIRT6 (unknown origin) deacetylase activity using fluoro peptide as substrate by microplate reader analysis.
Data set [3] concerns the target T2, NAD-dependent protein deacetylase sirtuin-1 (Homo sapiens) (UniProt Q96EB6).
T2 sequence (whole entry): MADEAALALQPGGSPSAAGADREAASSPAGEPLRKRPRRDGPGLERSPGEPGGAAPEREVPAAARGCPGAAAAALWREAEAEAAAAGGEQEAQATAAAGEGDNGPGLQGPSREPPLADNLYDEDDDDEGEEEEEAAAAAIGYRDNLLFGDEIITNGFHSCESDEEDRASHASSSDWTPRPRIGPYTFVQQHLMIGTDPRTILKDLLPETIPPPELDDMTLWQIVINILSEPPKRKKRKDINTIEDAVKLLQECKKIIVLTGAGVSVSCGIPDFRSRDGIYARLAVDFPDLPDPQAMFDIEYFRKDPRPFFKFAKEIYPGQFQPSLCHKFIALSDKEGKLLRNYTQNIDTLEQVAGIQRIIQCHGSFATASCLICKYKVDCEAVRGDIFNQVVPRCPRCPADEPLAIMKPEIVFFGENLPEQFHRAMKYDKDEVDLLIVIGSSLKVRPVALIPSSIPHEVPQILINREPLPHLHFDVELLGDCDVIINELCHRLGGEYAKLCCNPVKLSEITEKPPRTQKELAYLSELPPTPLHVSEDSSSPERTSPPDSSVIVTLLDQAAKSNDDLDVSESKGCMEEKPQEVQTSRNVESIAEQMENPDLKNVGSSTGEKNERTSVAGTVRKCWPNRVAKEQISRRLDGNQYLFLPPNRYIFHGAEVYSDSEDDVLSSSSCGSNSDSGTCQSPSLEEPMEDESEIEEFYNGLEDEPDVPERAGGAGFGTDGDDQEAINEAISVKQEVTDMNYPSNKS
The experiment in a line: Activation of human SIRT1 (unknown origin) deacetylation activity using fluorogenic substrate measured upto 120 mins by microplate reader analysis. The gist of the method: (§1)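 Recombinant Sirt1 or Sirt2 was assayed with a kit fluoro-substrate peptide (0.1 mM stock), NAD+ (8 mM stock) and developer in a 25 µL reaction at room temperature. Fluorescence was read over 125 min, at Ex/Em 350/450 nm for Sirt1 and 490/530 nm for Sirt2.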

Data set [4] deals with NAD-dependent protein deacylase sirtuin-5, mitochondrial (Homo sapiens) (UniProt Q9NXA8). As to the kind of experiment: Activation of human SIRT5 (unknown origin) desuccinylation activity using fluorogenic substrate measured upto 120 mins by microplate reader analysis.
NAD-dependent protein deacylase sirtuin-5, mitochondrial (Homo sapiens), sequence (Q9NXA8 37-310 limits assumed): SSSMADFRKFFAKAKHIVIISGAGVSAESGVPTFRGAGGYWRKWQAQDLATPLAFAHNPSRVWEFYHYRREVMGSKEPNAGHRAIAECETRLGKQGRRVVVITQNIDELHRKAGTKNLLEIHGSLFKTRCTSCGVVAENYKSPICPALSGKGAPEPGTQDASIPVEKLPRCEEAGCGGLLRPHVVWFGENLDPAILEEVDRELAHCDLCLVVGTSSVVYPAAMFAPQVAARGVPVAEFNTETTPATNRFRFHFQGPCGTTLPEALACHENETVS
For the next data set, the system named is SARS-CoV-2. As to the kind of experiment: Antiviral activity against SARS-CoV-2 infected in human A549-ACE2 cells assessed as viral growth inhibition. The settings on record: Severe acute respiratory syndrome coronavirus 2, A549-ACE2. The data set is classed as functional, organism-based.
Data set [5] deals with T3, NAD-dependent protein deacetylase sirtuin-2 (Homo sapiens) (UniProt Q8IXJ6).
T3 sequence (whole entry): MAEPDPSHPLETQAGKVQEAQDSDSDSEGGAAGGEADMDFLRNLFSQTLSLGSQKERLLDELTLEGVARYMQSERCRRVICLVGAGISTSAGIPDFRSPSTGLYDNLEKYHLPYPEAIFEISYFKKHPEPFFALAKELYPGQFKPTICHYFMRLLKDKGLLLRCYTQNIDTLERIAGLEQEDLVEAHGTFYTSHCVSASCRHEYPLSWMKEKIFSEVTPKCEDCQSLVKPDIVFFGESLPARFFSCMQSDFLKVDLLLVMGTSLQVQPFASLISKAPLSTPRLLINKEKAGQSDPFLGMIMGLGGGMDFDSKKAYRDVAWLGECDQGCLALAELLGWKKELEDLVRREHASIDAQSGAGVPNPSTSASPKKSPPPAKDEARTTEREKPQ
The experiment in a line: Activation of human SIRT2 (unknown origin) deacetylation activity using fluorogenic substrate measured upto 120 mins by microplate reader analysis. The gist of the method:
as §1

The target in data set [6] is T1, NAD-dependent protein deacylase sirtuin-6. As to the kind of experiment: Activation of SIRT6 (unknown origin) deacetylase activity assessed as fold increase in maximal activation. Particulars: filed as activator.
Data set [7] can be described thus: Oral bioavailability in C57BL/6J mouse at 20 to 30 mg/kg, iv measured upto 24 hrs by LC-MS/MS analysis. It is filed as ADME, organism-based. Particulars: in vivo, dose 20-30 mg/kg.
Data set [8] deals with T1, NAD-dependent protein deacylase sirtuin-6. The experiment in a line: Activation of his6-tagged SIRT6 (unknown origin) assessed as fold activation using H3K9Ac peptide substrate incubated for 30 mins. The settings on record: filed as activator.
For data set [9] the target is unchanged. The experiment in a line: Activation of SIRT6 (unknown origin) deacetylase activity assessed as fold activation. The settings on record: filed as activator. The gist of the method:
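Recombinant Sirt6 was run in a fluorometric activity kit (FDL-type deacetylation) with a fluoro-substrate peptide (0.1 mM stock), NAD+ (8 mM stock) and developer in a 25 µL reaction at room temperature. Compounds were tested at 100 and 30 µM. Fluorescence was read at Ex/Em 490/530 nm over 125 min. Fold activation is given as mean ± SD from at least two independent experiments.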

T1 sequence (Q8N6T7 whole entry): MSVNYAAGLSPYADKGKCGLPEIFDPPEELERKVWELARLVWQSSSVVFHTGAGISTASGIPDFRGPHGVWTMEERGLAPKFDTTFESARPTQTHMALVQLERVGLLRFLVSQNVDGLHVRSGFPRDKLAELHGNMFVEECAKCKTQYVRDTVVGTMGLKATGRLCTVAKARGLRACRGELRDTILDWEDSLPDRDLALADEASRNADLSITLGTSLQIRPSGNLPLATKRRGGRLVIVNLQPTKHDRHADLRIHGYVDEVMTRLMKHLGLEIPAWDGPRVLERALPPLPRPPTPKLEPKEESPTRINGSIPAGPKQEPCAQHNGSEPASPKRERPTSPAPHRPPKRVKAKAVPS

As for `CN(C)CCN1CCN(c2ncccc2C2Nc3ccccc3-n3cccc32)CC1` (stereo not drawn), the CC50 in [1] is more than 50 µM. In addition, the EC50 came to 48.8 µM in [2] and 9.3 µM with SARS-CoV-2. For the same compound, the outcome in [3], in data set [4] and in data set [5] was inactive. For the same compound, the outcome in data set [3] (filed as activator) was Active.
`c1cncc(C2Nc3ccccc3-n3cccc32)c1` (stereo not drawn): the CC50 in data set [1] was more than 50 µM. The EC50 in the data set on SARS-CoV-2 was 50 µM. The fold change (FC) in data set [6] came to 2.
In [7], `Cc1cc(F)c(Br)cc1NS(=O)(=O)c1ccc(NS(=O)(=O)c2cc(Cl)cc(Cl)c2)cc1CN1CCOC[C@H]1C` yielded a bioavailability of 93%.
Take `CCCCCCCC/C=C\CCCCCCCC(=O)NCCO`: in [8], the fold change (FC) worked out at 2.1.
As to `O=C(O)c1ccc2c(c1)C(=O)N(c1ccc(N(C(=O)c3c(Cl)cc(Cl)cc3Cl)C(=O)c3c(Cl)cc(Cl)cc3Cl)c(Cl)c1)C2=O`, the fold change (FC) in data set [9] is 4.
